Source: PubChem BioAssay (several laboratories)
CCR6 antagonist = CCR6 (human) receptor antagonism | CHO-K1 CCR6 PathHunter beta-arrestin, luminescence, CCL20-stimulated | inhibition, % at 20 µM | 0.49% of 340,000 active;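 active means compounds whose inhibition of the agonist-driven luminescence signal at 20 µM reaches about 50%, limit read from the data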;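 further: cells stimulated with CCL20 at 14 nM final; plate controls were DMSO with CCL20 for no effect and DMSO without agonist for full effect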
EBI2 block = antagonists of human EBI2 receptor. P32249. EBI2 beta-arrestin recruitment, luminescence, 7a,25-OHC stimulated. inhibition, % at 5 µM. 0.81% of 360,000 active; in the data active means inhibition above about 38%;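 further: enzyme fragment complementation signal reports receptor beta-arrestin coupling in cells; 0% = agonist plus DMSO wells and 100% = wells without agonist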
HTR2A ag = agonists of mouse serotonin 5-HT2A receptor (HTR2A); P35363; CHO-K1 mHTR2A beta-arrestin complementation, luminescence; percent of 30 µM serotonin response; activation, % at 7.6 µM; 0.66% of 360,000 active;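 active means activation above a run cutoff, the mean activation of all tested compounds plus 3 SD, cut at about 14% in these data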;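 further: 0% = plate median of compound wells and 100% = 30 µM serotonin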
APJ antagonist = APJ receptor antagonism | 0.32% of 330,000 active | P35414 | inhibition, % at 20 µM | CHO-K1 APJ beta-arrestin complementation, luminescence;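 active means inhibition above about 40% at 20 µM, limit read from the data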;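 further: cells challenged with 10 nM apelin-13 agonist together with compound; plate controls were apelin-13 plus DMSO wells for no effect and DMSO wells lacking apelin-13 for full effect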
APJ ag = agonists of human APJ apelin receptor. P35414. CHO-K1 APJ PathHunter beta-arrestin, luminescence; 0% DMSO wells, 100% apelin. activation, % at 20 µM. 0.11% of 330,000 active;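 active means activation more than six SD over the plate average, tested at 20 µM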;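 further: 0% = DMSO alone and 100% = apelin-13 at 10 nM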
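Material: engineered CHO-K1 APJ arrestin reporter cells; amount: 1000 CHO-K1 reporter cells seeded per well; incubation: compound stimulation 90 min at 25 °C, detection 60 min; signal: luminescent beta-gal fragment complementation, chemiluminescent substrate; read-out basis: APJ agonist activity; controls: DMSO-only wells as negative, 10 nM Apelin-13 as positive control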
CXCR6 inh = CXCR6 (human) receptor inhibition. CHO-K1 PathHunter CXCR6 beta-arrestin, luminescence. inhibition, % at 20 µM. 0.36% of 360,000 active; in the data active means inhibition above about 34%, passing the limit was not always enough;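 further: antagonist mode with CXCL16 agonist at 10 nM final; 0% = 10 nM CXCL16 with DMSO and 100% = unstimulated wells without agonist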
MOR ag counter = OPRM1 agonism in mouse HTR2A counterscreen; AID 624380; U2OS OPRM1 beta-arrestin PathHunter, luminescence; DMSO 0%, DAMGO 9.3 µM 100%; shares compounds with HTR2A ag; 5.3% of 2,300 active; activation, % at 9.3 µM;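 active means mean activation above the mean of DMSO-only wells plus 3 SD, cut at about 0.5% in these data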
Target sequence (P35372 whole entry, looked up): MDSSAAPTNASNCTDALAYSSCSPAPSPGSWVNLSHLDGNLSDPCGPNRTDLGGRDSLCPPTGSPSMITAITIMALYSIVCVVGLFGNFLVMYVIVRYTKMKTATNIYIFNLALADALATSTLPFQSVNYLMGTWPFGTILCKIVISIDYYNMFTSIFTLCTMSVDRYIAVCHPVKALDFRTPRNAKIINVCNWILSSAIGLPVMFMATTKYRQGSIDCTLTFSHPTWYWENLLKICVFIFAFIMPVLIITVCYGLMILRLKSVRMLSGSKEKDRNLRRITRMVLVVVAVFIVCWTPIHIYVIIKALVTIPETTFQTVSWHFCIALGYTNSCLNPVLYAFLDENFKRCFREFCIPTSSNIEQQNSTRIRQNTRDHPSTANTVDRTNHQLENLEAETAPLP
m5-HT2A ag conf = confirmation of mouse HTR2A serotonin receptor agonists. shares compounds with HTR2A ag. CHO-K1 PathHunter beta-arrestin recruitment, luminescence; DMSO 0%, 30 µM serotonin 100%. activation, % at 7.6 µM. 19% of 2,300 active. AID 624381;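 active means mean activation across triplicates above the hit threshold derived in the original primary screen, cut at about 15% in these data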
* = called active by the depositor; nt = not tested or not shown. Hits are enriched below; roughly 2.1% of the tested compounds scored in any of these assays.

SMILES	CCR6 antagonist	EBI2 block	HTR2A ag	APJ antagonist	APJ ag	CXCR6 inh	MOR ag counter	m5-HT2A ag conf
CC(=O)c1ccc(OCC(O)CN2CCN(c3ccccn3)CC2)cc1 (centres undefined)	-4.3	6.4	37.2*	-3.3	-2.2	-2.9	-0.7	92.5*
Brc1ccc(Nc2nc(-c3cccnc3)cs2)cc1	0.8	28.1	-7.1	1.7	-2.8	5.0	nt	nt
O=C1/C(=C\c2ccccc2)CCC/C1=C/c1ccccc1	14.7	-8.3	-1.3	nt	nt	2.8	nt	nt
COc1ccc(S(=O)(=O)NCC(c2ccc3c(c2)OCO3)N2CCN(c3ccccc3)CC2)cc1 (centres undefined)	16.1	10.7	18.4*	23.9	-2.5	9.0	-0.3	65.9*
COc1ccc(N2C(=O)C3CC(C)=C(C)CC3C2=O)c(OC)c1 (centres undefined)	9.0	-1.9	0.6	5.5	-4.8	2.4	nt	nt
COc1ccc(OC)c(C2=Nn3c(nnc3-c3cc(OC)c(OC)c(OC)c3)SC2)c1	15.1	24.2	14.9*	-4.1	-4.2	5.9	-0.5	7.4
O=C1N=C(N2CCN(c3ccccc3)CC2)S/C1=C\c1ccco1	9.8	-3.4	-7.0	11.3	-6.5	-1.5	nt	nt
CC(=O)c1ccc(OCC(O)CN2CCN(CCN3C(=O)c4cccc5cccc(c45)C3=O)CC2)cc1 (centres undefined)	17.1	8.3	-1.5	-3.5	1.5	-8.6	nt	nt
CCn1c(=O)cc(SCC(=O)NCCCN2CCN(c3ccccc3F)CC2)c2ccccc21	1.4	-0.9	28.2*	11.2	0.8	-1.2	0.0	77.7*
O=C(/C=C/c1ccc(F)cc1)NC(=S)N1CCN(Cc2ccccc2)CC1	14.9	34.5	-4.5	-2.8	-0.4	10.9	nt	nt
c1csc(-c2nnc(NC3CCCCC3)c3ccccc23)c1	13.2	5.9	23.4*	5.0	-2.7	1.3	-0.8	9.0
Cc1ccc(Nc2ncnc(N)n2)cc1	0.3	2.8	22.7*	-6.3	-3.7	9.1	-0.3	-1.6
CC(=O)N(CCC(Cc1ccccc1)c1ccco1)Cc1ccco1 (centres undefined)	11.6	4.2	3.7	19.6	-2.0	4.9	nt	nt
O=C(Cc1cccc(NC(=O)C2CCCN(C(=O)C3CCC3)C2)c1)Nc1ccc(C(=O)N2CCOCC2)cc1 (centres undefined)	-3.9	-7.8	29.2*	nt	nt	-2.5	-0.6	-6.3
O=[N+]([O-])c1cccnc1N1CCN(Cc2ccc3c(c2)OCO3)CC1	3.3	1.1	29.2*	8.6	0.3	4.2	-0.5	68.2*
CCCCCCn1cc(CN2CC(N3CCCC3)CS2(=O)=O)nn1 (centres undefined)	nt	-1.9	20.3*	nt	nt	-1.2	-0.6	-4.3
CC(=O)NNc1nc(-c2ccccc2)c2cc(Cl)ccc2n1	nt	-0.9	-3.8	nt	nt	2.2	nt	nt
O=C(NCC1CCCCC1)c1cc(S(=O)(=O)N2CCOCC2)ccc1F	6.0	10.5	15.2*	2.8	-3.6	-5.7	-0.7	-1.5
Cc1ccc(C(=O)COC(=O)c2cnccn2)cc1C	nt	nt	nt	1.2	-0.8	nt	nt	nt
CCN(CC)C(=O)CCNS(=O)(=O)c1ccc(C)cc1	12.0	-6.3	15.2*	18.1	4.4	-6.9	-0.5	2.6
CC(=O)N1CCCc2cc(S(=O)(=O)N3CCCC(C(=O)Nc4ccccc4C)C3)ccc21 (centres undefined)	1.8	-5.9	-0.6	24.0	2.4	-8.8	nt	nt
CCN1C(=O)[C@H]2[C@@H](c3ccc(OC)cc3)N3C(=O)CN(CC4CC4)C(=O)[C@@]3(C)[C@H]2C1=O	-0.8	-10.3	20.8*	9.0	-3.7	4.1	-0.3	-1.6
CC(C)(C)C1CCC(OCC(O)CN2CCN(c3ccccn3)CC2)CC1 (centres undefined)	2.9	0.6	17.9*	-19.2	-1.6	6.5	0.1	93.9*
COc1ccc(-c2cc(C(=O)N3CCCCCC3)c3cc(C)ccc3n2)cc1	22.4	20.1	-5.8	13.5	-1.6	-4.8	nt	nt
COc1ccc(C(=O)N(C)C2CCCN(Cc3ccccc3F)C2)cc1OC (centres undefined)	-3.4	-0.5	16.9*	-13.9	-2.8	11.9	-0.7	-2.6
SMILES	CCR6 antagonist	EBI2 block	HTR2A ag	APJ antagonist	APJ ag	CXCR6 inh	MOR ag counter	m5-HT2A ag conf
COc1ccccc1-c1noc(-c2ccccc2)n1	4.1	-2.0	17.9*	1.8	0.4	-6.3	-0.4	-4.1
O=C(NNc1c(Cl)cccc1Cl)c1cccs1	5.4	-4.2	7.3	-11.9	2.0	-6.4	nt	nt
Nc1nc(CN2CCN(c3ccccn3)CC2)nc(Nc2ccc(Cl)cc2)n1	-3.9	-4.0	15.4*	-25.4	3.6	-2.0	-0.3	72.7*
COc1ccc(-n2cc(-c3ccccc3)c3c(N4CC(C)OC(C)C4)ncnc32)cc1 (centres undefined)	13.1	-6.4	2.9	7.7	3.5	-2.0	nt	nt
O=C(CSc1ccc2ccccc2c1)NCCc1ccc(O)c(O)c1	2.5	11.4	31.1*	-17.3	-1.0	-1.6	-0.2	100.9*
COc1cccc(OC)c1C(=O)Nc1ccc(C(=O)c2ccncc2)cc1	2.9	10.8	18.6*	4.6	2.5	-14.8	-0.4	-2.6
Cc1cccc(/C=C/C(=O)c2ccc(N3CCOCC3)cc2)c1	nt	nt	nt	12.1	-2.5	nt	nt	nt
O=C1C2CCc3ccccc3C2N1c1ccccc1 (centres undefined)	2.5	-2.8	18.4*	7.1	-2.1	-2.1	-0.4	-4.0
Cc1cccc2nc(COc3ccc4ccccc4c3Br)cn12	-7.7	2.5	32.1*	-12.1	-5.4	-5.8	-0.4	11.1
COc1cc(C#N)ccc1OC(=O)c1cccc(S(=O)(=O)N2CCN(C)CC2)c1	6.8	2.6	18.3*	11.3	-0.2	6.4	-0.7	-5.8
O=C(O)c1[nH]c2ccc(Cl)cc2c1CC(=O)N1CCN(C(=O)c2ccco2)CC1	8.0	-1.3	4.8	-3.5	-2.4	-3.8	nt	nt
O=C(Nc1c(S(=O)(=O)c2ccc(Cl)cc2)csc1Br)c1ccccc1Cl	14.9	5.2	7.1	-0.2	-0.9	5.6	nt	nt
O=C1/C(=C/c2ccc([N+](=O)[O-])cc2)C=C(c2ccccc2)N1c1ccccc1	4.2	14.3	-0.4	-24.0	3.9	2.9	nt	nt
CCCc1cc(CCC)n2nc(N)nc2n1	nt	-2.3	15.2*	nt	nt	9.9	-0.5	-2.6
